Rows were chosen to be rich in hits. Some 1.6% of all compounds tested hit in one or more screens of this group.
MBD2 inh = MBD2-methylated oligo binding inhibition; inhibition, % at 4.4 µM; 0.31% of 370,000 active; Q9UBB5; AID 686964; TR-FRET, MBD2 binding to methylated oligonucleotide; in the data active = inhibition above about 13%
UHRF1 binding = UHRF1 methyl-DNA binding inhibition; Q96T88; UHRF1 binding to methylated oligo, TR-FRET; inhibition, % at 4.4 µM; 0.75% of 370,000 active; in the data active = inhibition above about 21%;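 note: UHRF1 SRA domain binding a hemimethylated CpG hairpin DNA probe; 0% = median of test compound wells and 100% = reference inhibitor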
Target sequence (Q96T88 whole entry, looked up, the tested form may be a part): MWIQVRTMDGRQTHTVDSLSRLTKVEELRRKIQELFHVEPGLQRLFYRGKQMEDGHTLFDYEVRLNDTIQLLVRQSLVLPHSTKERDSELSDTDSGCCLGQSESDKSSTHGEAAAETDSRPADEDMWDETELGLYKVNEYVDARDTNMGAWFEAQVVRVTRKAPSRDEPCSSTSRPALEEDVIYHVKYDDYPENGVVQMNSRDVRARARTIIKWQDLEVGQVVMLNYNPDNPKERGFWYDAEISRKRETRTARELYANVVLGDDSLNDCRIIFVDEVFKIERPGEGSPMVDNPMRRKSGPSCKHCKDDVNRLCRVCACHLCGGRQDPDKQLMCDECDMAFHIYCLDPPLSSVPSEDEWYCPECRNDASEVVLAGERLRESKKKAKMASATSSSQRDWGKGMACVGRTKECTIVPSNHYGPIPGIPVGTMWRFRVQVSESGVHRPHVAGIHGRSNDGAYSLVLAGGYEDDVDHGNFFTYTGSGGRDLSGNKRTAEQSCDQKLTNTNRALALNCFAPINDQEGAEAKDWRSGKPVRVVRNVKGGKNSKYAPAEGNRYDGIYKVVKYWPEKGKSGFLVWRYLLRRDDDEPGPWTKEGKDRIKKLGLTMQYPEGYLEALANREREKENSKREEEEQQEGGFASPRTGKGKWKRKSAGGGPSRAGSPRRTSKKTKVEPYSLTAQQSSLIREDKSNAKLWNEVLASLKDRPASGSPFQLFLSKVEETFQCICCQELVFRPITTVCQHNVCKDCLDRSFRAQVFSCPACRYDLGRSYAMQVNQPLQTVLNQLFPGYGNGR
LEDGF integ inh = blocks HIV-1 LEDGF/p75-dependent DNA integration; AID 743269; inhibition, % at 3.7 µM; TR-FRET IN-LEDGF/p75 DNA integration, Eu/Cy5; 0.64% of 370,000 active;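 active = inhibition above the screen-wide mean plus 3 SD, cut at about 13% in these data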;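 note: signal is the Cy5 over europium emission ratio at 671 and 618 nm; 0% = plate median of compound wells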
TDP2 absorb = blocks human TDP2 phosphodiesterase activity | O95551 | recombinant TDP2, T5PNP hydrolysis, p-nitrophenol absorbance 415 nm | inhibition, % at 12.8 µM | 0.34% of 370,000 active | AID 720702;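 active = inhibition above the mean of all tested compounds plus 3 SD, set per campaign, cut at about 25% in these data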;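 note: 0% = DMSO with enzyme and 100% = buffer with substrate but no TDP2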
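Material: recombinant human TDP2; quantity: TDP2 enzyme at 120 nM final; medium: Tris-HCl pH 7.5 with MgCl2; compound: single concentration, 12.8 µM nominal, with 1% DMSO; incubation: 2 h enzyme incubation at 37 °C; signal: epi absorbance; measure: percent inhibition; benchmarks: high control without enzyme, low control DMSO plus TDP2; repeats: singlicate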
UHRF1 ctr MBD2 = inhibits human UHRF1 binding to methylated oligonucleotide, MBD2 counter-screen. AID 720530. shares compounds with MBD2 inh. 25% of 1,000 active. inhibition, % at 4.4 µM. TR-FRET; in the data active = inhibition above about 21%;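 note: UHRF1 SRA domain binding a labeled hemimethylated CpG hairpin DNA; 0% = vehicle only and 100% = reference inhibitor with vehicle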
MBD2 DBD conf = MBD2-DBD methyl-DNA binding inhibition, TR-FRET confirmation; shares compounds with MBD2 inh; TR-FRET MBD2-DBD binding to methylated oligonucleotide; inhibition, % at 4.4 µM; 26% of 1,000 active; AID 720531
TDP2 confirm = human TDP2 inhibition, confirmation; recombinant human TDP2, absorbance read-out; inhibition, % at 12.8 µM; AID 743263; 22% of 1,100 active; shares compounds with TDP2 absorb; in the data active = inhibition above about 25%;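 note: 0% = vehicle with enzyme and 100% = no enzyme buffer only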
IN multimer up = counter-screen for LEDGF/p75 integration inhibitors: HIV-1 integrase multimerization activators. TR-FRET HIV-1 integrase multimerization, biochemical. shares compounds with LEDGF integ inh. 17% of 2,000 active. activation, % at 7.7 µM; in the data active = activation above about 8.9%
TR-FRET interf = optically interferes with TR-FRET readout in LEDGF counter-screen | shares compounds with LEDGF integ inh | TR-FRET optical interference counterscreen, HIV-1 IN multimerization | inhibition, % at 7.7 µM | 2,000 tested, under 10 active | AID 1053135;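 active = inhibition above the mean over all tested compounds plus 3 SD, which no compound reached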;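 note: 0% = integrase with antibodies and DMSO and 100% = antibodies without integrase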
IN-LEDGF confirm = confirmation of HIV-1 LEDGF/p75-dependent integration inhibitors | shares compounds with LEDGF integ inh | TR-FRET LEDGF/p75-dependent HIV-1 integration, biochemical | inhibition, % at 3.7 µM | 36% of 2,000 active | AID 1053136
Starred values were filed as active, the others as inactive; · = no result given. Cut-off read from the data, not from the text of the source, unless noted: active = inhibition above about 14%; inactive = the rest.

SMILES	MBD2 inh	UHRF1 binding	LEDGF integ inh	TDP2 absorb	UHRF1 ctr MBD2	MBD2 DBD conf	IN multimer up	TR-FRET interf	IN-LEDGF confirm	others
CN(C)c1ccc2cc(S(=O)(=O)O)cc(O)c2c1	45*	83*	84*	55*	29*	6	52*	-186	31*	TDP2 confirm=13
O=C1Cc2cccc(=O)c(O)c2C(=O)O1	13*	28*	20*	8	28*	11	6	-31	26*
O=S(=O)(Nc1ccc(O)c2ccccc12)c1ccc(F)cc1	-5	-1	27*	47*	·	·	5	-24	8	TDP2 confirm=19
COc1ccc(/C=N/NC(=O)c2cc(O)c(O)c(O)c2)cc1Cn1cc([N+](=O)[O-])cn1	15*	28*	69*	4	20	14*	54*	-270	87*
COC(=O)[C@]12C[C@H](CC(=O)N3CCCCC3)C(=O)N(Cc3ccccc3)C1=C[C@H](C(C)C)O[C@@H]2C1CC1	2	2	5	-14	·	·	·	·	·
CCOC(=O)C1CCCN(C(=O)c2cc(-c3ccco3)nc3ccccc23)C1 (configuration not stated)	20*	38*	25*	0	39*	24*	9	-44	48*
COc1ccccc1-c1ccc(/C=C2\C=CC(=O)O2)o1	15*	27*	44*	6	8	1	2	-6	11
O=C(c1cc(Cl)ccc1F)N1CCCC(c2nc(-c3cccs3)no2)C1 (configuration not stated)	3	2	-5	2	·	·	·	·	·
COc1ccc2nc3c(nc2c1)CCCC3	8	-1	4	4	·	·	·	·	·
O=C(O)c1ccc(-n2cccc2/C=C2/SC(=O)N(CC(=O)N3CCCC3)C2=O)cc1	44*	76*	36*	12	85*	49*	16*	-80	36*
O=C(CCN1C(=O)/C(=C/c2ccco2)SC1=S)Nc1ccc(O)cc1C(=O)O	68*	95*	78*	27*	38*	8	19*	-98	46*	TDP2 confirm=-4
O=C(CCc1nc(-c2ccc(Cl)cc2)no1)OCc1ccc(Br)cc1	15*	28*	16*	40*	6	5	0	2	-4	TDP2 confirm=4
N#Cc1ccc(S(=O)(=O)NC(=O)[C@H]2O[C@@H](n3ccc(=O)[nH]c3=O)[C@H](O)[C@@H]2O)cc1	2	1	9	-13	·	·	·	·	·
O=C(COC(=O)c1ccccc1)Nc1ncc([N+](=O)[O-])s1	15*	44*	15*	4	48*	18*	4	-22	34*
COc1ccc(CCNC(=O)Cn2ncc3c2-c2cc(C)ccc2OC3)cc1	2	-2	-1	2	·	·	·	·	·
C[C@H](O)[C@@H]1C(=O)N2CCc3c([nH]c4c(-c5ccccc5)cccc34)[C@@H]2C[C@@H]1N(C)C(=O)c1ccccc1F	5	-11	-5	1	·	·	·	·	·
CCN(CC)c1ccc(NC(=O)CCS(=O)(=O)c2ccc(Br)cc2)c(C)c1	25*	54*	17*	-10	63*	30*	35*	-128	12
O=[N+]([O-])c1ccc(COc2cccc(CNc3ccc(F)cc3)c2)cc1	-2	0	1	-3	·	·	·	·	·
N=C1S/C(=C\c2cccc3ccccc23)C(=O)N1c1ccc(F)cc1	1	3	0	4	·	·	·	·	·
COC(=O)NCc1ccc2c(c1)OCO2	-1	-2	-5	-9	·	·	·	·	·
Cc1ccccc1-c1nnnn1C1CCS(=O)(=O)C1 (configuration not stated)	3	0	-3	4	·	·	·	·	·
Nn1c(SCc2ccc([N+](=O)[O-])cc2)nnc1-c1cc(-c2ccccc2)n[nH]1	7	2	3	-12	·	·	·	·	·
O=C(O)c1ccc(-n2cccc2/C=C2/NC(=O)N(c3ccccc3)C2=O)cc1	37*	77*	22*	-9	72*	44*	14*	-72	31*
O=c1ccc2cc(O)c(O)cc2o1	71*	94*	94*	9	5	4	7	-36	6
Cc1cc(NC(=O)/C=C/c2ccco2)ccc1NC(=O)c1ccccc1	8	2	-2	-13	·	·	·	·	·
SMILES	MBD2 inh	UHRF1 binding	LEDGF integ inh	TDP2 absorb	UHRF1 ctr MBD2	MBD2 DBD conf	IN multimer up	TR-FRET interf	IN-LEDGF confirm	others
COc1cccc2c1C(=O)c1c(O)c3c(c(O)c1C2=O)CC(O)(C(C)=O)CC3OC1CC(N(C)C)C(O)C(C)O1 (configuration not stated)	111*	96*	14*	-6	101*	111*	3	-16	32*
O=C(O)c1cc(O)c2c(c1)[C@H]([C@H]1c3cc(C(=O)O)cc(O)c3C(=O)c3c(O[C@@H]4O[C@H](CO)[C@@H](O)[C@H](O)[C@H]4O)cccc31)c1cccc(OC3O[C@H](CO)[C@@H](O)[C@H](O)[C@H]3O)c1C2=O (some centres not stated)	33*	73*	82*	46*	90*	94*	74*	-261	80*	TDP2 confirm=51*
COc1ccc(CN(CC#Cc2ccccc2)Cc2ccccc2)c(OC)c1	3	-1	-2	2	·	·	·	·	·
CN1C(=O)NC(c2ccccc2[N+](=O)[O-])C2=C1CCCC2=O (configuration not stated)	-8	-22	-3	11	·	·	·	·	·
CCOc1ccc(N2CC(C(=O)Nc3nnc(Cc4ccc(OC)cc4)s3)CC2=O)cc1 (configuration not stated)	33*	65*	15*	-8	7	4	2	-9	3
Cc1cccc(N2CC(C(=O)Nc3ccc(S(=O)(=O)N4CCOCC4)cc3)CC2=O)c1C (configuration not stated)	-2	-3	-3	-11	·	·	·	·	·
Cc1ccc(-n2c(SCC(=O)N/N=C/C=C\c3ccccc3[N+](=O)[O-])nnc2-c2ccccc2)cc1	-7	-2	5	-13	·	·	·	·	·
Cc1c(NS(=O)(=O)c2cc(C(=O)NCC3CCCO3)cc(Cl)c2Cl)c(=O)n(-c2ccccc2)n1C (configuration not stated)	2	0	-1	6	·	·	·	·	·
COc1cc(NCCCCC(C)N)c2nccc(C)c2c1 (configuration not stated)	-9	-1	12	9	·	·	·	·	·
O=C(O)COc1ccc2c(c1)O/C(=C\c1ccco1)C2=O	15*	63*	41*	8	42*	9	27*	-95	46*
Cc1csc2ncc(C(=O)Nc3cccc(C(F)(F)F)c3)c(=O)n12	0	2	3	-10	·	·	·	·	·
CN(C)CCCn1c(NC(=O)C2CCCCC2)nc2ccccc21	0	-3	3	-8	·	·	·	·	·
O=C(/C=C/c1ccco1)NC(=S)Nc1cccc(C(=O)O)c1	17*	70*	44*	19	56*	18*	9	-43	16*
Cc1cc(C)cc(NC(=O)OC2CC3CC2[C@H]2CCCCN2[C@H]3C)c1 (some centres not stated)	2	1	5	-8	·	·	·	·	·
